# Compound activity (PubChem)
# KCNK9 inh – blocks the human KCNK9 two-pore domain potassium channel; HEK293 KCNK9, FluxOR thallium flux fluorescence; active compounds read low; 1.2% of 310,000 active; B-score at 10 µM;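 active = ratio B-score over 3 SD below the library mean, with starting fluorescence within 5 SD of its mean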;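 note: negative B-score means less thallium flux so channel inhibition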
# KCNK3 inh – human KCNK3 channel inhibition, primary screen | O14649 | CHO-KCNK3 thallium flux, FluxOR fluorescence; active compounds read low | B-score at 10 µM | 0.84% of 340,000 active;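 active = B-score under library mean minus 4 SD, starting fluorescence ratio at most library mean plus 5 SD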;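 note: more negative B-score means stronger inhibition of thallium flux through KCNK3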
# Target sequence (O14649 whole entry, looked up): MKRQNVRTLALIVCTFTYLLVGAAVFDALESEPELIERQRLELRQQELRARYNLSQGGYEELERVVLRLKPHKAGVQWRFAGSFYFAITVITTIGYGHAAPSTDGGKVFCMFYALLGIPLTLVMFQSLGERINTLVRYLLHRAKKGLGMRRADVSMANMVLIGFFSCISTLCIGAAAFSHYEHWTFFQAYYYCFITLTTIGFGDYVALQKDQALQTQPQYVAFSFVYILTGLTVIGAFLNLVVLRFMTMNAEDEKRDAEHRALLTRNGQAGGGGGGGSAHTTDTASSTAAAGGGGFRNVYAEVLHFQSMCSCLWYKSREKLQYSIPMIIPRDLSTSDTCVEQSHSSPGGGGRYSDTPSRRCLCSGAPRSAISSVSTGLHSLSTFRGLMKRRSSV
# KCNQ1 block – blocks the human KCNQ1 potassium channel; AID 2642; B-score at 10 µM; 1.3% of 310,000 active; CHO-K1 KCNQ1, FluxOR thallium flux fluorescence; active compounds read high;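 active = compounds whose thallium flux B-score, printed positive for inhibition, exceeds three library SD while starting fluorescence stays within three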;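 note: channel opened by potassium depolarization with thallium stimulus after 20 min compound exposure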
# Kir21 block – inhibitors of mouse Kir2.1 inward-rectifier potassium channel. HEK293-Kir2.1, FluxOR thallium flux fluorescence; active compounds read low. B-score at 10 µM. 0.85% of 310,000 active. AID 1672;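 active = fluorescence ratio B-score at or below minus 3 SD of library scores, with starting-brightness B-score within 2 SD, cut at about -4.2 in these data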;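 note: channel flux triggered by added potassium and thallium sulfate stimulus; B-score of peak minus minimum fluorescence over baseline after thallium stimulus; more negative B-score means stronger Kir2.1 block with less thallium influx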
# hERG protect – compounds protecting human hERG from proarrhythmic drug block; AID 1511; activation (rescue from dofetilide block), less the hit threshold, % at 10 µM; Q12809; 0.51% of 310,000 active; CHO-hERG, FluxOR thallium flux, dofetilide IC70 present;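 active = activation above the mean of controls blocked by dofetilide plus 5 SD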;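 note: thallium influx through hERG after potassium depolarization seen as dye fluorescence rise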
# KCNQ1 act – potentiates or activates the human KCNQ1 potassium channel | CHO-K1 KCNQ1, thallium flux FluxOR fluorescence; active compounds read high | B-score at 10 µM | 0.35% of 310,000 active;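 active = fluorescence ratio B-score, a plate-corrected score, at least three library SD, with initial intensity B-score within 5 SD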
#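 Assay system: stable KCNQ1 CHO-K1 line; medium: assay buffer, equal DMSO in all wells; timing: 90 min dye loading and 20 min compound exposure, both at room temperature; technique: kinetic FluxOR thallium fluorescence, 10-s 1-Hz baseline, 110-s post-stimulus read; read-out basis: B score of baseline-normalized fluorescence ratio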
# KCNK9 inh conf – confirmation of human KCNK9 potassium channel inhibitors. shares compounds with KCNK9 inh. HEK293 KCNK9 cells, FluxOR thallium flux fluorescence. inhibition, % at 10 µM. 43% of 4,900 active. AID 492992;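 active = thallium signal inhibited by more than 5 SD of the compound-free buffer control wells, on both duplicate plates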;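 note: 0% = assay buffer control wells without compound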
# Kir21 sel – tests whether KCNK9 modulators also affect mouse Kir2.1. inhibition, % at 10 µM. Kir2.1 cells, FluxOR thallium flux fluorescence. 4% of 4,900 active. AID 492993. shares compounds with KCNK9 inh;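 active = thallium signal drop more than 5 SD beyond the mean of the no-compound control wells, seen in both duplicate plates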;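 note: signal is fluorescence rise after thallium addition divided by baseline fluorescence; plate controls were assay buffer only for no effect and full block by chlorpromazine control for full effect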
# KCNK9 uninduced – non-induced cell nonspecific activity of KCNK9 modulators | shares compounds with KCNK9 inh | non-induced KCNK9-HEK293, FluxOR thallium flux | inhibition, % at 10 µM | 40% of 4,900 active | AID 492997;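 active = thallium signal drop beyond 5 SD of the untreated control mean, on both duplicate plates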;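 note: plate controls were buffer only IC0 wells for no effect and SID17386958 at its maximal inhibitory level for full effect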
# Starred values were filed as active, the others as inactive; i = inactive; x = no result shown. Rows were chosen to be rich in hits. Some 3.8% of all compounds tested hit in one or more screens of this group.
SMILES,KCNK9 inh,KCNK3 inh,KCNQ1 block,Kir21 block,hERG protect,KCNQ1 act,KCNK9 inh conf,Kir21 sel,KCNK9 uninduced
COc1ccc(OC)c(NS(=O)(=O)c2cccc3cccnc23)c1,i,i,i,-0.31,-4,i,x,x,x
CC(=O)c1ccc(CC2SC(N)=NC2=O)cc1 (centres undefined),i,i,i,-0.04,-7,i,x,x,x
COc1ccc(OC)c(-c2nn(-c3ccccc3)cc2C(=O)N2CCc3ccccc3C2)c1,x,i,x,x,x,x,x,x,x
O=C(c1ccco1)N1CCc2[nH]nc(-c3ccccc3)c2C1,i,i,i,1.8,-9,i,x,x,x
CC1(C)CCC[C@@]2(C)CC=C(C(=O)O)[C@@H]3C[C@]312,i,i,i,0.77,-4,i,x,x,x
Cc1ccc2c(c1)N(C(=O)NC1CCCCC1)C(C)(C)CC2C (centres undefined),i,i,i,-0.36,-16,i,i,i,i
CC(=O)NC(c1ccc2ccccc2c1)c1ccc2cccnc2c1O (centres undefined),i,i,i,-1.4,-3,i,x,x,x
COc1ccc(Cl)cc1NC(=O)NCC1CCN(Cc2cc(C)ccc2C)CC1,i,i,i,-0.55,-15,i,x,x,x
CCN(CC)C(=O)COc1coc(CN2CCN(c3ccccc3F)CC2)cc1=O,i,i,i,0.03,-3,i,x,x,x
Cc1cc2c(cc1S(=O)(=O)N1CCN(c3cccc(C)c3C)CC1)OCCN2C,i,i,i,-0.24,-8,i,i,i,i
OC(CSc1c(Cl)cccc1Cl)CN1CCN(c2ccc(F)cc2)CC1 (centres undefined),i,i,i,-1.3,-23,i,i,i,i
OCCC1CCCCN1CC(O)COCc1ccc(Cl)cc1 (centres undefined),i,i,i,-0.08,-5,i,x,x,x
CCOC(=O)C(C)Oc1ccc(NC(=O)C(Cl)Cl)cc1 (centres undefined),i,i,i,-0.33,-8,i,x,x,x
CCC(=O)Nc1ccc(N2CCCCC2)c(C(=O)Nc2ccc(OC)cc2)c1,i,i,i,1.4,-11,i,x,x,x
CCOc1ccc2[nH]c(=O)c(CN(Cc3cccs3)Cc3nnnn3C(C)(C)CC)cc2c1,-9.7*,-9.9*,i,-2.2,-18,i,34%*,i,i
Cc1ccc2oc(C(=O)N(Cc3ccc(N(C)C)cc3)CC3CCCO3)c(C)c2c1 (centres undefined),i,i,i,-0.35,-10,i,i,i,i
COc1cc(C2=NOC(C(=O)NCc3cccnc3)C2)cc(OC)c1OC (centres undefined),-8.6*,i,i,-0.17,-2,i,26%*,i,i
CCc1ccc(C(C)NC(=S)NC2CCCCC2)cc1 (centres undefined),i,i,i,-1,-3,i,x,x,x
COC(C(=O)N/N=C(\C)c1ccc(C)cc1)c1ccccc1 (centres undefined),i,i,i,-0.03,-5,i,x,x,x
Cc1c(N=C(N)/N=C(\N)Nc2ccccc2)c(=O)n(-c2ccccc2)n1C,i,i,i,-0.18,1,i,x,x,x
CC(=O)OCC(=O)Nc1ccc(Br)c(C)c1,i,i,i,2.3,-9,i,x,x,x
Nc1c(C(=O)c2ccccc2)sc(Nc2ccccc2)c1S(=O)(=O)c1ccccc1,i,i,i,-0.05,-15,i,i,i,i
Cc1nn(-c2ccccc2)c(N)c1Sc1ccccc1[N+](=O)[O-],i,i,i,0.14,-9,i,x,x,x
COc1ccc(CNC(=O)c2cccc(-c3ccc(C)c4ccccc34)n2)cc1,i,i,i,0.22,-11,i,i,i,i
COC(=O)c1ccccc1NC(=O)NN1CCN(C)CC1,i,i,i,0.27,-5,i,x,x,x
SMILES,KCNK9 inh,KCNK3 inh,KCNQ1 block,Kir21 block,hERG protect,KCNQ1 act,KCNK9 inh conf,Kir21 sel,KCNK9 uninduced
CCOC(=O)C1=C(COC(=O)/C=C/c2cccc([N+](=O)[O-])c2)NC(=O)NC1C (centres undefined),i,i,i,1.9,-9,i,x,x,x
COc1ccc(N2C(=O)CSC23C(=O)N2c4c(cccc43)C(C)=CC2(C)C)cc1 (centres undefined),-8.6*,i,i,1.2,-12,i,i,i,46%*
COc1ccc(C(=O)N[C@H](C(=O)OCCCOC(=O)[C@@H](NC(=O)c2ccc(OC)cc2)C(C)C)C(C)C)cc1,x,i,x,x,x,x,x,x,x
COc1ccccc1NC(=O)CS(=O)(=O)c1cn(CC(=O)N2CCCC2)c2ccccc12,i,i,i,1.2,-7,i,x,x,x
COc1cc(OC)nc(Oc2ccccc2C(=O)Oc2ccc(F)cc2Cl)n1,-9.1*,i,i,0.62,3,i,59%*,i,39%*
CCCCOC1CC(c2ccc(OCc3ccc(OC)cc3)c(OC)c2)N(C)O1 (centres undefined),i,i,i,1.7,-2,i,i,i,i
O=C(CCN(CCO)Cc1ccccc1)Nc1ccc(Br)cc1,i,i,i,-3,-8,i,x,x,x
CC(NCC(=O)NC(=O)NC1CCCC1)c1ccc(Cl)cc1Cl (centres undefined),i,i,i,-1.7,-13,i,i,i,i
Cc1ccc(C(=O)O)cc1NC(=O)c1ccc2c(c1)C(=O)N(c1ccc([N+](=O)[O-])cc1)C2=O,i,i,i,0.43,0,i,x,x,x
CCOc1cc(NC(=O)C(C)C)c(OCC)cc1NC(=O)Nc1ccccc1,i,i,i,0.05,-10,i,x,x,x
CCOC(=O)c1oc2ccccc2c1NC(=O)c1ccccc1OC,-8.9*,i,i,-0.02,-16,i,34%*,i,i
COc1ccc(C(=O)C2CCCN(C(=O)/C=C/c3ccccn3)C2)c(C)c1 (centres undefined),i,i,i,-0.12,-7,i,i,i,i
O=[N+]([O-])c1ccc(-c2nc3ccc([N+](=O)[O-])cc3[nH]2)cc1,i,i,i,0.33,-6,i,x,x,x
O=C(c1ccc(Cl)cc1)C1CCCN(Cc2cccn2-c2cccnc2)C1 (centres undefined),i,i,i,-2.8,-8,i,x,x,x
Cc1ccc(S(=O)(=O)NN2C(=O)/C(=C/c3cccc(F)c3)SC2=S)cc1,i,i,i,-0.05,-2,10*,i,i,i
CC(C)Oc1ccc(C(=O)Nc2ccccc2N2CCCC2)cc1,-14*,i,i,-0.48,-5,i,58%*,i,29%*
